Measurements published in ChEMBL document CHEMBL1143242, “Specific small-molecule activator of Aurora kinase A induces autophosphorylation in a cell-free system” (J Med Chem, 2008).
The source made the active and inactive calls. The calls are words filed in the database; no cut-off is given here.

Assays:
[1] = target: T1, Aurora kinase A (Homo sapiens) (UniProt O14965); assay: Activation of human AURA activity expressed in baculovirus cells by time course assay
T1 sequence (whole entry): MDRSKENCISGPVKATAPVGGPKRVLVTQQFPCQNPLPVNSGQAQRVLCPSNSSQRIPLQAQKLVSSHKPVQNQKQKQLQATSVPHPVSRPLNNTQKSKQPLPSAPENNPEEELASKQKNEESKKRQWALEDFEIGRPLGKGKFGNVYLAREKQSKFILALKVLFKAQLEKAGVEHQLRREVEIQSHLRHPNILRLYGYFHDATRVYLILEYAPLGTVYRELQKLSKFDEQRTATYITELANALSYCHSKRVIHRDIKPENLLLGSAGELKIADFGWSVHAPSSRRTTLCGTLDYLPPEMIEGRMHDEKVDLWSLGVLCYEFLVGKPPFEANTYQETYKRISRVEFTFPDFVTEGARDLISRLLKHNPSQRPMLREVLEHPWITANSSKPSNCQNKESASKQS

[2] = target: T1, Aurora kinase A (Homo sapiens); assay: Activation of human AURA mediated histone H3 phosphorylation by phosphoimager analyzer
Summary of the method: (§1)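 Compound (5–50 µM, in DMSO) preincubated 5 min at 30 °C, then [γ-32P]ATP added for 10 min. 25% TCA precipitation, 15% SDS-PAGE, autoradiography; phosphoimager quantitation of relative intensity versus DMSO control.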

[3] = target: T1, Aurora kinase A (Homo sapiens); assay: Binding affinity to human AURA expressed in baculovirus in presence of ATP
[4] = target: T1, Aurora kinase A (Homo sapiens); assay: Activation of human AURA autophosphorylation activity
Summary of the method: (§2)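 Autophosphorylation read from the same gels: 1.5 µg histone H3 with AURA (40 ng) or AURB (120 ng) and [γ-32P]ATP, with or without compound at 25 and 50 µM in DMSO. Reactions precipitated with 25% TCA, resolved on 15% SDS-PAGE, then autoradiographed.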

[5] = target: Aurora kinase B (Homo sapiens) (UniProt Q96GD4); assay: Activation of human AURB mediated histone H3 phosphorylation by phosphoimager analyzer; summary of the method: as §1
[6] = target: T1, Aurora kinase A (Homo sapiens); assay: Activation of human AURA assessed as histone H3 phosphorylation; summary of the method: as §1
[7] = target: T1, Aurora kinase A (Homo sapiens); assay: Binding affinity to human AURA expressed in baculovirus
Summary of the method: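 Baculovirus-expressed, C-terminally His6-tagged AURA purified on Ni-NTA. Excitation was at 280 nm and quenching of intrinsic fluorescence was read at 301 nm, with inner-filter correction. FR came from a double-reciprocal plot, and Ka was calculated by the Chipman method.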

[8] = target: Aurora kinase B (Homo sapiens) (UniProt Q96GD4); assay: Activation of human AURB autophosphorylation activity; summary of the method: as §2
[9] = target: T1, Aurora kinase A (Homo sapiens); assay: Binding affinity to human AURA expressed in baculovirus in presence of anacardic acid
Summary of the method: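 Baculovirus-expressed, C-terminally His6-tagged AURA purified on Ni-NTA. Intrinsic fluorescence quenching was read at 301 nm (excitation 280 nm), with inner-filter correction. Ka came from double-reciprocal FR and the Chipman method.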

[10] = substrate: C=CC/C=C\C/C=C\CCCCCCCc1cccc(O)c1C(=O)O; assay: Ratio of Kcat for human AURA to Km for human AURA
Summary of the method: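 AURA kinase assay with H3 substrate, with increasing [γ-32P]ATP (2.5–15 µM) in the presence of DMSO or 50 µM compound; 5 min 30 °C preincubation, 10 min reaction, TCA precipitation, PAGE and phosphoimager quantitation. Km, Vmax and kcat fitted from activity against ATP concentration.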

[11] = substrate: C=CC/C=C\C/C=C\CCCCCCCc1cccc(O)c1C(=O)O; assay: Activity of human AURA expressed in baculovirus at 50 uM by phosphorimager analyzer; summary of the method: as §1

Aurora kinase B (Homo sapiens), sequence (Q96GD4 whole entry): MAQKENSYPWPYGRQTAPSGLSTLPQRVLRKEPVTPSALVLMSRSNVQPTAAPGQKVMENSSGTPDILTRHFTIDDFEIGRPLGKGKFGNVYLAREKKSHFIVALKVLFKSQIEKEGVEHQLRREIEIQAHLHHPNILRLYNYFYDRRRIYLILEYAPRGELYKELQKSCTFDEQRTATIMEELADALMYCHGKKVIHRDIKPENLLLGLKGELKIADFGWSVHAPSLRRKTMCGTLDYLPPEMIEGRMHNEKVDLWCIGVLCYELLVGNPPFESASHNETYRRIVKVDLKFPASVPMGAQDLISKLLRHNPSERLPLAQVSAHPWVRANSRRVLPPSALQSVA

C=CC/C=C\C/C=C\CCCCCCCc1cccc(O)c1C(=O)O was tested, and the Activity [1] was “Active”, the Activity [2] was “Active” and the Ka [3] was 10.1 µM⁻¹. The Activity [4] was “Active”, the Activity [5] was “inactive” and the Activity [6] was “Dose-dependent effect”. The Ka [7] was 5.2 µM⁻¹ and the Activity [8] was “inactive”.

Molecule Nc1ncnc2c1ncn2[C@@H]1O[C@H](COP(=O)(O)OP(=O)(O)OP(=O)(O)O)[C@@H](O)[C@H]1O has a Ka [9] of 27.5 nM⁻¹ and a Ka [7] of 5.7 µM⁻¹.

B1: Aurora kinase A (Homo sapiens), O14965 (protein)
chain: T1 sequence (whole entry)
B1 showed a kcat/Km [10] of 6.99 s⁻¹ mM⁻¹, a Km [11] of 40.2 mM and a Vmax [11] of 62.5 mmol/min/mg. The kcat [11] was 282 s⁻¹.
